Assay [1] concerns Streptomyces albus. The assay is described as follows: Antimicrobial activity against transconjugant Streptomyces albus carrying pEM4T-CASbeta after 5 to 7 days. In kind it is functional. The method, boiled down:
(§1)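 MIC by agar dilution. Spore suspensions were replica plated with a plate replicator onto Bennet's agar containing a range of streptolydigin or streptovaricin concentrations, then incubated 5 to 7 days at 30°C. Recombinant S. albus strains carried pEM4T-derived plasmids introduced by conjugation from E. coli ET12567(pUB307); producer strains and host S. albus J1074 were tested the same way.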

Assay [2] relates to Streptomyces albus. The assay is described as follows: Antimicrobial activity against transconjugant Streptomyces albus carrying pEM4T-Sbeta' after 5 to 7 days. The class given is functional. The method, boiled down: as §1
The test system of assay [3] is Streptomyces albus. The assay is described as follows: Antimicrobial activity against transconjugant Streptomyces albus carrying pEM4T-Sbeta105 with RNA polymerase beta subunit N474S/S475A mutant after 5 to 7 days. In kind it is functional. The method, boiled down: as §1
In assay [4] the test system is Streptomyces albus. The assay is described as follows: Antimicrobial activity against transconjugant Streptomyces albus carrying pEM4T-Sbeta103 with RNA polymerase beta subunit T638K mutant after 5 to 7 days. In kind it is functional. The method, boiled down: as §1
In assay [5] the test system is Streptomyces albus. The assay is described as follows: Antimicrobial activity against transconjugant Streptomyces albus carrying pEM4T-Sbeta206 with RNA polymerase beta subunit A471S mutant after 5 to 7 days. The class given is functional. The method, boiled down:
as §1

The subject of assay [6] is Streptomyces albus. The assay is described as follows: Antimicrobial activity against transconjugant Streptomyces albus carrying pEM4T-Sbeta101 with RNA polymerase beta subunit N474S mutant after 5 to 7 days. The class given is functional. The method, boiled down: as §1
The test system of assay [7] is Streptomyces albus. The assay is described as follows: Antimicrobial activity against transconjugant Streptomyces albus carrying pEM4T-Sbeta after 5 to 7 days. In kind it is functional. The method, boiled down:
as §1

For assay [8], the system named is Streptomyces albus. The assay is described as follows: Antimicrobial activity against transconjugant Streptomyces albus carrying pEM4T-Sbeta100 with RNA polymerase beta subunit I467L mutant after 5 to 7 days. In kind it is functional. The method, boiled down: as §1
Another assay concerns Streptomyces spectabilis. The assay is described as follows: Antimicrobial activity against Streptomyces spectabilis NRRL 2494 after 5 to 7 days.
Assay [9] deals with Streptomyces albus. The assay is described as follows: Antimicrobial activity against transconjugant Streptomyces albus carrying pEM4T-Sbeta102 with RNA polymerase beta subunit S475A mutant after 5 to 7 days. The class given is functional. The method, boiled down: as §1
The test system of assay [10] is Streptomyces albus. The assay is described as follows: Antimicrobial activity against transconjugant Streptomyces albus carrying pEM4T-Sbeta205 with RNA polymerase beta subunit S470N mutant after 5 to 7 days. In kind it is functional. The method, boiled down: as §1
The test system of assay [11] is Streptomyces albus. The assay is described as follows: Antimicrobial activity against transconjugant Streptomyces albus carrying pEM4T-Sbeta104 with RNA polymerase beta subunit A639S mutant after 5 to 7 days. In kind it is functional. The method, boiled down:
as §1

Assay [12] concerns Streptomyces albus. The assay is described as follows: Antimicrobial activity against transconjugant Streptomyces albus carrying pEM4T-Sbeta204 with RNA polymerase beta subunit L463I mutant after 5 to 7 days. The class given is functional. The method, boiled down: as §1
For assay [13], the system named is Streptomyces albus. The assay is described as follows: Antimicrobial activity against transconjugant Streptomyces albus carrying pEM4T-Abeta207 with RNA polymerase beta subunit S470N/A471S mutant after 5 to 7 days. The class given is functional. The method, boiled down:
as §1

The test system of assay [14] is Streptomyces albus. The assay is described as follows: Antimicrobial activity against transconjugant Streptomyces albus carrying pEM4T-Abeta202 with RNA polymerase beta subunit E485D mutant after 5 to 7 days. The class given is functional. The method, boiled down:
as §1

The subject of assay [15] is Streptomyces albus. The assay is described as follows: Antimicrobial activity against transconjugant Streptomyces albus carrying pEM4T-Lbeta106 with RNA polymerase beta subunit A636S mutant after 5 to 7 days. In kind it is functional. The method, boiled down:
as §1

Assay [16] concerns Streptomyces albus. The assay is described as follows: Antimicrobial activity against transconjugant Streptomyces albus carrying pEM4T-CALbeta after 5 to 7 days. The class given is functional. The method, boiled down:
as §1

The subject of assay [17] is Streptomyces albus. The assay is described as follows: Antimicrobial activity against transconjugant Streptomyces albus carrying pEM4T-Lbeta' after 5 to 7 days. The class given is functional. The method, boiled down:
as §1

A further assay concerns Streptomyces lydicus. The assay is described as follows: Antimicrobial activity against Streptomyces lydicus NRRL 2433 after 5 to 7 days. The class given is functional. The method, boiled down:
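Spore suspensions replica-plated with a plate replicator onto Bennet's agar plates containing a range of streptolydigin and streptovaricin concentrations. Plates incubated 5 to 7 days at 30°C. MIC scored as growth inhibition on the solid medium. Strain NRRL2433 is the streptolydigin producer.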

The test system of assay [18] is Streptomyces albus. The assay is described as follows: Antimicrobial activity against transconjugant Streptomyces albus carrying pEM4T-Lbeta101 with RNA polymerase beta subunit L485F mutant after 5 to 7 days. In kind it is functional. The method, boiled down:
as §1

Assay [19] relates to Streptomyces albus. The assay is described as follows: Antimicrobial activity against transconjugant Streptomyces albus carrying pEM4T-Lbeta105 with RNA polymerase beta subunit S624A mutant after 5 to 7 days. In kind it is functional. The method, boiled down:
as §1

Assay [20] relates to Streptomyces albus. The assay is described as follows: Antimicrobial activity against transconjugant Streptomyces albus carrying pEM4T-Abeta203 with RNA polymerase beta subunit F484L/E485D mutant after 5 to 7 days. In kind it is functional. The method, boiled down: as §1
In assay [21] the test system is Streptomyces albus. The assay is described as follows: Antimicrobial activity against transconjugant Streptomyces albus carrying pEM4T-Abeta after 5 to 7 days. In kind it is functional. The method, boiled down:
as §1

Assay [22] relates to Streptomyces albus. The assay is described as follows: Antimicrobial activity against transconjugant Streptomyces albus carrying pEM4T-Lbeta108 with RNA polymerase beta subunit F593Y/M594L mutant after 5 to 7 days. In kind it is functional. The method, boiled down: as §1
The subject of assay [23] is Streptomyces albus. The assay is described as follows: Antimicrobial activity against transconjugant Streptomyces albus carrying pEM4T-Lbeta102 with RNA polymerase beta subunit D486E mutant after 5 to 7 days. The class given is functional. The method, boiled down: as §1
Assay [24] relates to Streptomyces albus. The assay is described as follows: Antimicrobial activity against transconjugant Streptomyces albus carrying pEM4T-Lbeta100 with RNA polymerase beta subunit T458N mutant after 5 to 7 days. The class given is functional. The method, boiled down: as §1
Assay [25] deals with Streptomyces albus. The assay is described as follows: Antimicrobial activity against transconjugant Streptomyces albus carrying pEM4T-Lbeta104 with RNA polymerase beta subunit F593Y mutant after 5 to 7 days. In kind it is functional. The method, boiled down: as §1
Assay [26] concerns Streptomyces albus. The assay is described as follows: Antimicrobial activity against transconjugant Streptomyces albus J1074 after 5 to 7 days. The class given is functional. The method, boiled down:
as §1

Assay [27] has as its system Streptomyces albus. The assay is described as follows: Antimicrobial activity against transconjugant Streptomyces albus carrying pEM4T-Lbeta107 with RNA polymerase beta subunit L485F/D486E mutant after 5 to 7 days. In kind it is functional. The method, boiled down:
as §1

Assay [28] has as its system Streptomyces albus. The assay is described as follows: Antimicrobial activity against transconjugant Streptomyces albus carrying pEM4T after 5 to 7 days. In kind it is functional. The method, boiled down: as §1
The subject of assay [29] is Streptomyces albus. The assay is described as follows: Antimicrobial activity against transconjugant Streptomyces albus carrying pEM4T-Abeta201 with RNA polymerase beta subunit F484L mutant after 5 to 7 days. In kind it is functional. The method, boiled down:
as §1

Assay [30] relates to Streptomyces albus. The assay is described as follows: Antimicrobial activity against transconjugant Streptomyces albus carrying pEM4T-Lbeta103 with RNA polymerase beta subunit L555V mutant after 5 to 7 days. In kind it is functional. The method, boiled down:
as §1

Assay [31] has as its system Streptomyces albus. The assay is described as follows: Antimicrobial activity against transconjugant Streptomyces albus carrying pEM4T-Lbeta after 5 to 7 days. The class given is functional. The method, boiled down:
as §1

Converted amounts (≈) assume the structure as drawn. A value given as a limit tells only on which side of the number the result lay.

As to `CO[C@H]1/C=C/O[C@@]2(C)Oc3c(C)c(O)c4c(O)c(c(/C=N/N5CCN(C)CC5)c(O)c4c3C2=O)NC(=O)/C(C)=C\C=C\[C@H](C)[C@H](O)[C@@H](C)[C@@H](O)[C@@H](C)[C@H](OC(C)=O)[C@@H]1C` [RIFAMPIN], the MIC against Streptomyces albus [1] stood at 40 µg/mL (≈ 48.6 µM); in the assay on Streptomyces albus [2], 5 µg/mL (≈ 6.08 µM); in the assay with Streptomyces albus [3], 5 µg/mL (≈ 6.08 µM); with Streptomyces albus [4] it was 20 µg/mL (≈ 24.3 µM); against Streptomyces albus [5] it was 5 µg/mL (≈ 6.08 µM); with Streptomyces albus [6], 5 µg/mL (≈ 6.08 µM). For the same compound, the minimum inhibitory concentration (MIC) in the assay with Streptomyces albus [7] is 40 µg/mL (≈ 48.6 µM); in the assay on Streptomyces albus [8], 40 µg/mL (≈ 48.6 µM); against Streptomyces spectabilis, over 40 µg/mL; against Streptomyces albus [9] it was 40 µg/mL (≈ 48.6 µM); against Streptomyces albus [10] it was 5 µg/mL (≈ 6.08 µM); with Streptomyces albus [11], 40 µg/mL (≈ 48.6 µM). The figures for the MIC in the assay with Streptomyces albus [12] and in the assay with Streptomyces albus [13] were 5 µg/mL (≈ 6.08 µM) and 40 µg/mL (≈ 48.6 µM), respectively.

For the compound `CNC(=O)[C@@H](C)[C@H]1C(=O)/C(=C(O)/C=C/C(C)=C/[C@@H](C)[C@H]2O[C@@]3(C)O[C@H](C=C[C@@]34CO4)[C@@H]2C)C(=O)N1[C@@H]1CC[C@H](O)[C@H](C)O1` [STREPTOLYDIGIN], the MIC in the assay on Streptomyces albus [14] was 1 µg/mL (≈ 1.66 µM); with Streptomyces albus [15] it was 10 µg/mL (≈ 16.6 µM); against Streptomyces albus [16], 20 µg/mL (≈ 33.3 µM); with Streptomyces albus [17], 1 µg/mL (≈ 1.66 µM); in the assay with Streptomyces lydicus, over 200 µg/mL; in the assay with Streptomyces albus [18], 1 µg/mL (≈ 1.66 µM). Besides, the MIC in the assay with Streptomyces albus [19] was 20 µg/mL (≈ 33.3 µM); with Streptomyces albus [20] it was 9 µg/mL (≈ 15 µM); against Streptomyces albus [21], 1 µg/mL (≈ 1.66 µM); in the assay on Streptomyces albus [22] it was 1 µg/mL (≈ 1.66 µM); with Streptomyces albus [23], 10 µg/mL (≈ 16.6 µM); against Streptomyces albus [24], 20 µg/mL (≈ 33.3 µM). The MIC in the assay on Streptomyces albus [25] came to 10 µg/mL (≈ 16.6 µM); against Streptomyces albus [26], 1 µg/mL (≈ 1.66 µM); in the assay on Streptomyces albus [27] it was 1 µg/mL (≈ 1.66 µM); against Streptomyces albus [28], 1 µg/mL (≈ 1.66 µM); in the assay on Streptomyces albus [29], 6 µg/mL (≈ 9.99 µM); in the assay on Streptomyces albus [30], 1 µg/mL (≈ 1.66 µM). In addition, the MIC in the assay on Streptomyces albus [31] amounted to 20 µg/mL (≈ 33.3 µM).

With `COC(=O)[C@@H]1[C@H](O)[C@H](C)[C@H](O)[C@H](C)/C=C\C=C(/C)C(=O)Nc2c(C)c(OC(C)=O)c3c(c2O)C(=O)C(C)=C2OCOC(=C23)/C(C)=C/[C@@](C)(O)[C@H](O)[C@@H](C)[C@H]1O` [STREPTOVARICIN], the MIC against Streptomyces albus [1] amounted to 200 µg/mL (≈ 260 µM); with Streptomyces albus [2], 70 µg/mL (≈ 90.9 µM); against Streptomyces albus [3] it was 70 µg/mL (≈ 90.9 µM); in the assay on Streptomyces albus [4] it was 200 µg/mL (≈ 260 µM); against Streptomyces albus [5], 80 µg/mL (≈ 104 µM); with Streptomyces albus [6], 200 µg/mL (≈ 260 µM). Besides, the minimum inhibitory concentration (MIC) in the assay with Streptomyces albus [7] was 200 µg/mL (≈ 260 µM); in the assay with Streptomyces albus [8] it was 200 µg/mL (≈ 260 µM); in the assay with Streptomyces spectabilis, over 200 µg/mL; with Streptomyces albus [9], 200 µg/mL (≈ 260 µM); in the assay on Streptomyces albus [10], 80 µg/mL (≈ 104 µM); against Streptomyces albus [11], 200 µg/mL (≈ 260 µM). The values for the MIC against Streptomyces albus [12] and against Streptomyces albus [13] were 70 µg/mL (≈ 90.9 µM) and 200 µg/mL (≈ 260 µM), respectively.

The record behind these values is ChEMBL document CHEMBL1255437, “Involvement of the beta subunit of RNA polymerase in resistance to streptolydigin and streptovaricin in the producer organisms Streptomyces lydicus and Streptomyces spectabilis” (2010).
